# Test results: ChEMBL document CHEMBL4261487, “Small structural changes of the imidazopyridine diacylglycerol acyltransferase 2 (DGAT2) inhibitors produce an improved safety profile” (Medchemcomm, 2017)
# Legend:
# [1] = system: Canis familiaris; experiment: Unbound AUC in beagle dog at 100 to 150 mg/kg, po qd administered for 1 month; format: ADME, organism-based, Canis lupus familiaris; conditions: in vivo
# Summary of the method: (§1)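 Beagle dogs were dosed orally once daily in a 14-day exploratory study or 1-month toxicity studies. Steady-state systemic exposure over the 24 h dosing interval is reported as the mean of male and female values combined.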
# [2] = system: Canis familiaris; experiment: Unbound AUC in beagle dog at 2 mg/kg, po qd administered for 1 month; format: ADME, organism-based, Canis lupus familiaris; conditions: in vivo; summary of the method: as §1
# [3] = system: Canis familiaris; experiment: Unbound Cmax in beagle dog at 10 mg/kg, po qd administered for 1 month; format: ADME, organism-based, Canis lupus familiaris; conditions: in vivo; summary of the method: as §1
# [4] = system: Canis familiaris; experiment: Toxicity in telemetered beagle dog assessed as increase in heart rate at 75 mg/kg administered via oral gavage measured over 24 hrs; format: organism-based, Canis lupus familiaris; conditions: in vivo
# [5] = system: Canis familiaris; experiment: Toxicity in telemetered beagle dog assessed as increase in systolic pressure at 25 mg/kg administered via oral gavage measured over 24 hrs; format: organism-based, Canis lupus familiaris; conditions: in vivo
# [6] = system: Rattus norvegicus; experiment: Unbound Cmax in Wistar Han IGS rat at 10 mg/kg, po qd administered for 14 days; format: ADME, organism-based; conditions: in vivo, 336 h
# Summary of the method: (§2)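 Wistar Han rats were dosed orally once daily for 14 days (exploratory, 5/sex/dose) or 1 month (toxicity, 10/sex/dose). Toxicokinetic satellite animals (3–4/sex/dose) were used, and steady-state systemic exposure is given as the mean of male and female values combined.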
# [7] = target: CYP3A4 (Homo sapiens, UniProt P08684); experiment: Drug metabolism in human liver microsomes assessed as CYP3A4-mediated oxidative metabolism by measuring clearance rate; format: ADME; conditions: liver microsomes, read-out: CLH
# Sequence of CYP3A4 (P08684 whole entry): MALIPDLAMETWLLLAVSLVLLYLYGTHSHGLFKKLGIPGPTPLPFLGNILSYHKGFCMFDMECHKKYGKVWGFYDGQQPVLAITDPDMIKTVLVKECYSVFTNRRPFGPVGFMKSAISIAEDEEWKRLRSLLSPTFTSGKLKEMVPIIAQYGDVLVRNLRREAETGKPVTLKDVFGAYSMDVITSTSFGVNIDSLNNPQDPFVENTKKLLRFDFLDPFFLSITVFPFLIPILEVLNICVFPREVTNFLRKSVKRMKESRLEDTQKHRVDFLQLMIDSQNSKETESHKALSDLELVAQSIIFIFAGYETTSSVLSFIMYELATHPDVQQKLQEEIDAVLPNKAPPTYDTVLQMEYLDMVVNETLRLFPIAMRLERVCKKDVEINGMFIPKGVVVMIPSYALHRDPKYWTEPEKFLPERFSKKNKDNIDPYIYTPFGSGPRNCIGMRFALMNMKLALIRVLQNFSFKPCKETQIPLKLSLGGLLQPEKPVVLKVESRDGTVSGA
# [8] = system: Rattus norvegicus; experiment: Unbound AUC in Wistar Han IGS rat at 10 mg/kg, po qd administered for 14 days; format: ADME, organism-based; conditions: in vivo, 336 h; summary of the method: as §2
# [9] = system: Rattus norvegicus; experiment: Toxicity in Wistar Han IGS rat at 100 mg/kg, po qd administered for 14 days; format: organism-based; conditions: in vivo, 336 h
# Summary of the method: (§3)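 Wistar Han rats, daily oral dosing for 14 days (5/sex/dose) or 1 month (10/sex/dose); microscopic findings reported as incidence by sex, plus organ weights.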
# [10] = system: Canis familiaris; experiment: Unbound AUC in beagle dog at 10 mg/kg, po qd administered for 1 month; format: ADME, organism-based, Canis lupus familiaris; conditions: in vivo; summary of the method: as §1
# [11] = system: Canis familiaris; experiment: In vivo inhibition of DGAT2 in beagle dog assessed as coverage of in vitro IC50 for dog DGAT2 at 300 mg/kg, po qd administered for 14 days; format: functional, Canis lupus familiaris; design: scale not given: the % may be the effect or the level left
# Summary of the method: (§4)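 Beagle dogs, once-daily oral dosing for 14 days or 1 month; systemic exposure with sexes combined; coverage is the average % above dog DGAT2 IC50 at steady state over the 24 h dosing interval.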
# [12] = system: Canis familiaris; experiment: In vivo inhibition of DGAT2 in beagle dog assessed as coverage of in vitro IC50 for dog DGAT2 at 10 mg/kg, po qd administered for 1 month; format: functional, Canis lupus familiaris; design: scale not given: the % may be the effect or the level left; summary of the method: as §4
# [13] = system: Canis familiaris; experiment: Unbound Cmax in telemetered beagle dog at 25 mg/kg administered via oral gavage measured over 24 hrs; format: ADME, organism-based, Canis lupus familiaris; conditions: in vivo
# Summary of the method: (§5)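 Telemetered Beagle dogs given oral doses, with blood pressure and heart rate monitored after dosing alongside plasma exposure.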
# [14] = system: Canis familiaris; experiment: Toxicity in beagle dog assessed as body weight gain at 150 mg/kg, po qd administered for 10 days; format: organism-based, Canis lupus familiaris; conditions: in vivo, 240 h
# [15] = system: Canis familiaris; experiment: Unbound Cmax in beagle dog at 5 mg/kg, po qd administered for 1 month; format: ADME, organism-based, Canis lupus familiaris; conditions: in vivo
# Summary of the method: (§6)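 One-month dog toxicity study with once-daily oral dosing. Toxicity groups were 2/sex/dose, and unbound peak exposure was taken from toxicokinetic sampling.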
# [16] = system: Canis familiaris; experiment: Toxicity in beagle dog assessed as decrease in food consumption at 150 mg/kg, po qd administered for 10 days; format: organism-based, Canis lupus familiaris; conditions: in vivo, 240 h
# [17] = system: UGT; experiment: Drug metabolism in human liver microsomes assessed as UGT-mediated glucuronidation by measuring clearance rate; format: ADME; conditions: liver microsomes, read-out: CLH
# [18] = system: Canis familiaris; experiment: Unbound Cmax in beagle dog […] at 75 mg/kg, po qd administered for 14 days; format: ADME, organism-based, Canis lupus familiaris; conditions: in vivo, 336 h
# Summary of the method: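 Exploratory 14-day dog toxicity study with daily oral dosing. Toxicokinetic exposure is reported as the mean with male and female systemic values combined.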
# [19] = system: Canis familiaris; experiment: Toxicity in telemetered beagle dog assessed as increase in heart rate at 20 mg/kg, iv administered as single bolus dose over 2 mins; format: organism-based, Canis lupus familiaris; conditions: in vivo
# [20] = system: Canis familiaris; experiment: Toxicity in beagle dog assessed as renal tubular degeneration at 300 mg/kg, po qd administered for 14 days; format: organism-based, Canis lupus familiaris; conditions: in vivo, 336 h
# [21] = system: Rattus norvegicus; experiment: Unbound Cmax in Wistar Han IGS rat at 500 mg/kg, po qd administered for 14 days; format: ADME, organism-based; conditions: in vivo, 336 h; summary of the method: as §2
# [22] = system: Rattus norvegicus; experiment: Toxicity in Wistar Han IGS rat assessed as gastric ulcer at 500 mg/kg, po qd administered for 14 days; format: organism-based; conditions: in vivo, 336 h; summary of the method: as §3
# [23] = system: Canis familiaris; experiment: Toxicity in beagle dog assessed as prolongation of QTc interval at 100 to 150 mg/kg, po qd administered for 25 days; format: organism-based, Canis lupus familiaris; conditions: in vivo, 600 h
# [24] = system: Rattus norvegicus; experiment: Toxicity in Wistar Han IGS rat at 30 mg/kg, po qd administered for 1 month; format: organism-based; conditions: in vivo; summary of the method: as §3
# [25] = Toxicity in po dosed beagle dog administered as qd for 14 days; format: organism-based, Canis lupus familiaris; conditions: in vivo
# [26] = system: Canis familiaris; experiment: Toxicity in po dosed telemetered beagle dog assessed as increase in heart rate measured over 24 hrs; format: organism-based, Canis lupus familiaris; conditions: in vivo
# [27] = system: Canis familiaris; experiment: In vivo inhibition of DGAT2 in beagle dog assessed as coverage of in vitro IC50 for dog DGAT2 at 5 mg/kg, po qd administered for 1 month; format: functional, Canis lupus familiaris; design: scale not given: the % may be the effect or the level left; summary of the method: as §4
# [28] = system: Rattus norvegicus; experiment: Unbound AUC in Wistar Han IGS rat at 30 mg/kg, po qd administered for 1 month; format: ADME, organism-based; conditions: in vivo; summary of the method: as §2
# [29] = system: Canis familiaris; experiment: Toxicity in telemetered beagle dog assessed as increase in heart rate at 10 mg/kg administered via oral gavage measured over 24 hrs; format: organism-based, Canis lupus familiaris; conditions: in vivo
# [30] = system: Canis familiaris; experiment: Toxicity in beagle dog assessed as unscheduled death at 300 mg/kg, po qd administered for 14 days; format: organism-based, Canis lupus familiaris; conditions: in vivo, 336 h
# [31] = system: Canis familiaris; experiment: Unbound Cmax in beagle dog at 30 mg/kg, po qd administered for 1 month; format: ADME, organism-based, Canis lupus familiaris; conditions: in vivo; summary of the method: as §6
# [32] = system: Canis familiaris; experiment: Unbound AUC in beagle dog at 30 mg/kg, po qd administered for 1 month; format: ADME, organism-based, Canis lupus familiaris; conditions: in vivo; summary of the method: as §1
# [33] = system: Canis familiaris; experiment: Unbound Cmax in telemetered beagle dog at 50 mg/kg administered via oral gavage measured over 24 hrs; format: ADME, organism-based, Canis lupus familiaris; conditions: in vivo; summary of the method: as §5
# [34] = system: Canis familiaris; experiment: In vivo inhibition of DGAT2 in beagle dog assessed as coverage of in vitro IC50 for dog DGAT2 at 30 mg/kg, po qd administered for 1 month; format: functional, Canis lupus familiaris; design: scale not given: the % may be the effect or the level left; summary of the method: as §4
# [35] = Volume of distribution at steady state in beagle dog at 1 mg/kg, iv; format: ADME, organism-based, Canis lupus familiaris; conditions: in vivo, read-out: Vdss
# Summary of the method: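 Male Beagle dogs, single iv dose, crystalline form of compound; value is the mean of two experiments.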
# [36] = system: Canis familiaris; experiment: Toxicity in telemetered beagle dog assessed as increase in systolic pressure at 5 mg/kg administered via oral gavage measured during 4 hrs of post dosing; format: organism-based, Canis lupus familiaris; conditions: in vivo
# [37] = system: Canis familiaris; experiment: Toxicity in telemetered beagle dog assessed as increase in heart rate at 50 mg/kg administered via oral gavage measured up to 9 hrs of post dosing; format: organism-based, Canis lupus familiaris; conditions: in vivo
# [38] = Oral bioavailability in beagle dog at 5 mg/kg; format: ADME, organism-based, Canis lupus familiaris; conditions: in vivo
# [39] = Ratio of Cmax in telemetered beagle dog at 25 mg/kg administered via oral gavage measured over 24 hrs to IC50 for in vitro inhibition of dog DGAT2; format: organism-based, Canis lupus familiaris; conditions: in vivo
# Summary of the method: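 Telemetered Beagle dogs given single oral doses (5, 25 and 50 mg kg–1), with systolic and diastolic blood pressure and heart rate monitored after dosing. Cmax is related to the dog DGAT2 enzymatic IC50, which is the geometric mean of at least three replicates.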
# [40] = system: Canis familiaris; experiment: Toxicity in beagle dog at 3 to 30 mg/kg, po qd administered for 1 month; format: organism-based, Canis lupus familiaris; conditions: in vivo
# [41] = Half life in beagle dog at 1 mg/kg, iv; format: ADME, organism-based, Canis lupus familiaris; conditions: in vivo
smiles,measurement,setting,value
CS(=O)(=O)O.O=C([C@@H]1CCCN(c2ccc3nc(C4(n5cc(Cl)cn5)CC4)[nH]c3n2)C1)N1CCCC1,fAUC,[1],92600 ng·h/mL
same,fAUC,[2],238 ng·h/mL
same,fCmax,[3],2030 nM
same,Activity,[4],8 to 30 bpm
same,Activity,[5],5 mmHg
same,fCmax,[6],390 nM
same,microsomal CLint,[7],23.7 µL/min/mg
same,fAUC,[8],1190 ng·h/mL
same,Activity,[9],Non-Toxic
same,fAUC,[10],5280 ng·h/mL
same,Activity,[11],>99%
same,Activity,[12],97%
same,fCmax,[13],4.06 µM
same,Activity,[14],Toxic
same,fCmax,[15],1010 nM
same,Activity,[16],Toxic
same,microsomal CLint,[17],< 1.9 µL/min/mg
same,fCmax,[18],6.54 µM
same,Activity,[19],27 bpm
same,Activity,[20],Toxic
same,fCmax,[21],18.8 µM
same,Activity,[22],Toxic
same,Activity,[23],Toxic
same,Activity,[24],Non-Toxic
same,MTD at 336 h,[25],75 mg/kg/day
same,Activity,[26],Dose-dependent effect
same,Activity,[27],87%
same,fAUC,[28],4630 ng·h/mL
same,Activity,[29],4 to 10 bpm
same,Activity,[30],Toxic
C[C@@H](c1nc2ccc(N3CCC[C@@H](C(=O)N4CCCC4)C3)nc2[nH]1)n1cc(Cl)cn1,fCmax,[31],3.76 µM
same,fCmax,[3],1270 nM
same,fAUC,[32],9530 ng·h/mL
same,fCmax,[33],4.7 µM
same,Activity,[34],96%
same,microsomal CLint,[7],27.5 µL/min/mg
same,fAUC,[10],2680 ng·h/mL
same,Activity,[12],86%
same,fCmax,[13],2.14 µM
same,Vd,[35],0.54 L/kg
same,Activity,[36],4 to 6 mmHg
same,microsomal CLint,[17],10.8 µL/min/mg
same,Activity,[37],15 bpm
same,bioavailability,[38],75%
same,Ratio,[39],52
same,Activity,[40],Non-Toxic
same,half-life,[41],3.2 h
